Source: ChEMBL document CHEMBL1124451, “[(1H-imidazol-1-yl)methyl]- and [(3-pyridinyl)methyl]pyrroles as thromboxane synthetase inhibitors” (J Med Chem, 1989)

Tests used:
[1] = biological target: T1, Thromboxane-A synthase (Homo sapiens) (UniProt P24557); test: Relative potency of thromboxane A2 synthetase as reduced ADP-induced aggregation of human platelet rich plasma compared to dazoxiben; format: functional, cell-free
T1 sequence (whole entry): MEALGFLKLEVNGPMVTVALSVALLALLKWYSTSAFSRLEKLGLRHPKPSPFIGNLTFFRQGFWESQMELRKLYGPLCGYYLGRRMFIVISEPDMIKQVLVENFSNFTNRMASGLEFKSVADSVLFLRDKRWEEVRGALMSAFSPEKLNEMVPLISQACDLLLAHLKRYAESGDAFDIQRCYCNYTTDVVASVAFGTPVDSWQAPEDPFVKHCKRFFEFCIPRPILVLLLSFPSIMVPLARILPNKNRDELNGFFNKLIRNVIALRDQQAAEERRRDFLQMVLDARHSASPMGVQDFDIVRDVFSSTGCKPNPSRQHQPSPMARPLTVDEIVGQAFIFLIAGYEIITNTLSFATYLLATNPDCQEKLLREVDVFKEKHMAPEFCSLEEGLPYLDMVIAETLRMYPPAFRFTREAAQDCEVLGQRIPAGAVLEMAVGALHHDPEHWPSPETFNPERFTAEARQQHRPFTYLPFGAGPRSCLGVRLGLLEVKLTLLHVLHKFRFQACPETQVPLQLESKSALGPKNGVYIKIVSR

Homo sapiens [2] = organism: Homo sapiens; test: In vitro inhibition of ADP-induced aggregation of human platelet rich plasma in the presence of pig aortal microsomes, at 5*10e-6 M compound concentration.
Homo sapiens [3] = organism: Homo sapiens; test: In vitro inhibition of ADP-induced aggregation of human platelet rich plasma in the presence of pig aortal microsomes.; format: functional; details: Aorta
How it was run: (§1)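 Human citrated blood (0.38% citrate final), PRP by centrifugation at 200g, room temperature. Drug added to 1.0 mL PRP, 2 min at 37 °C with stirring (500 rpm), then pig aortal microsomes 3 min; microsome amount set by the dazoxiben standard. Aggregation induced by 5 μM ADP (final), read turbidimetrically.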

Homo sapiens [4] = organism: Homo sapiens; test: Relative potency to inhibit ADP-induced aggregation of human platelet rich plasma compared to that of dazoxiben, in vitro using pig aortal microsomes.; format: functional; details: Aorta
Mus musculus [5] = test: Activity at 10 mg/kg […] against mortality in a pulmonary thromboembolism model in mice (10 animals) at -3h following oral administration; format: functional
How it was run: (§2)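 Male Swiss-Webster mice (22-26 g), 10 per group (one group of 9); test material given po in 0.2 mL CMC at -1, -3, -5 or -18 h before challenge. At hour 0, collagen extract plus epinephrine hydrochloride given iv via tail vein in 0.9% saline. The collagen amount was titrated per lot to 90-100% mortality in vehicle controls. Readout: % surviving at 24 h.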

Mus musculus [6] = test: Activity at 25 mg/kg given intravenously against mortality in a pulmonary thromboembolism model in mice (9 animals) at -3h; format: functional; details: route intravenous
How it was run: (§3)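 Male Swiss-Webster mice (22-26 g); test material given iv in 0.2 mL CMC before challenge (mostly at -3 h, one group at -1 h). At hour 0, collagen extract plus epinephrine hydrochloride given iv in 0.2 mL 0.9% saline via tail vein. The collagen amount was set per lot as the minimum giving 90-100% mortality in CMC-vehicle controls. Readout: % surviving at 24 h.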

Mus musculus [7] = test: Activity at 10 mg/kg […] against mortality in a pulmonary thromboembolism model in mice (10 animals) at -1h following oral administration; format: functional; how it was run: as §2
Mus musculus [8] = test: Activity at 10 mg/kg […] against mortality in a pulmonary thromboembolism model in mice (10 animals) at -7h following oral administration; format: functional
Mus musculus [9] = test: Activity at 10 mg/kg […] against mortality in a pulmonary thromboembolism model in mice (10 animals) at -18h following oral administration; format: functional; how it was run: as §2
Mus musculus [10] = test: Activity at 10 mg/kg […] against mortality in a pulmonary thromboembolism model in mice (10 animals) at -5h following oral administration; format: functional; how it was run: as §2
Mus musculus [11] = test: Activity at 10 mg/kg given intravenously against mortality in a pulmonary thromboembolism model in mice (10 animals) at -1h; format: functional; details: route intravenous; how it was run: as §3
Homo sapiens [12] = organism: Homo sapiens; test: In vitro inhibition of ADP-induced aggregation of human platelet rich plasma in the presence of pig aortal microsomes; format: functional; details: Aorta; how it was run: as §1
Homo sapiens [13] = organism: Homo sapiens; test: Relative potency to inhibit ADP-induced aggregation of human platelet rich plasma compared to that of dazoxiben, in vitro using pig aortal microsomes; format: functional; details: Aorta
Mus musculus [14] = test: Activity at 10 mg/kg given intravenously against mortality in a pulmonary thromboembolism model in mice (10 animals) at -3h; format: functional; details: route intravenous; how it was run: as §3
Mus musculus [15] = test: Activity at 20 mg/kg given intravenously against mortality in a pulmonary thromboembolism model in mice (10 animals) at -3h; format: functional; details: route intravenous; how it was run: as §3

Row | Relative potency [1] | IC50 (Homo sapiens [3]) [µM] | SMILES | Relative potency (Homo sapiens [4]) | further results
1 | 0.62 |  | Cn1cc(/C=C/C(=O)O)cc1Cn1ccnc1 |  | 
2 |  |  | CCOC(=O)/C(C)=C\c1ccc(Cc2cccnc2)n1C |  | inhibition (Homo sapiens [2]): 49%
3 |  | 8.1 | CCOC(=O)/C(C)=C\c1ccc(Cn2ccnc2)[nH]1 | 0.31 | 
4 | 1.3 |  | C/C(=C\c1cc(Cn2ccnc2)n(C)c1)C(=O)O |  | 
5 | 0.08 |  | C/C(=C/c1ccc(Cc2cccnc2)n1-c1ccccc1)C(=O)O |  | 
6 |  | 3.2 | CCOC(=O)/C(C)=C\c1cc(Cc2cccnc2)n(C(C)(C)C)c1 | 0.59 | 
7 |  |  | CCOC(=O)/C(C)=C\c1ccc(Cn2ccnc2)n1C |  | IC50 (Homo sapiens [12]): 26 µM; Relative potency (Homo sapiens [13]): 0.08
8 |  | 20 | C/C(=C\c1ccc(Cn2ccnc2)[nH]1)C(=O)OCc1ccccc1 | 0.11 | 
9 |  | 180 | CCOC(=O)/C(C)=C\c1ccc(Cc2cccnc2)n1-c1ccccc1 | 0.01 | 
10 |  | 8.9 | CCOC(=O)/C=C\c1ccc(Cn2ccnc2)n1C | 0.25 | 
11 |  | 1.8 | CCOC(=O)/C=C/c1cc(Cn2ccnc2)n(C)c1 | 1.2 | 

Row | SMILES | Relative potency [1] | IC50 (Homo sapiens [3]) [µM] | Relative potency (Homo sapiens [4]) | further results
12 | O=C(O)c1ccc(OCCn2ccnc2)cc1 [DAZOXIBEN] |  | 2.28 |  | survival at 10 mg/kg (Mus musculus [5]): 40%; survival at 25 mg/kg (Mus musculus [6]): 67%; survival at 10 mg/kg (Mus musculus [7]): 50%; survival at 10 mg/kg (Mus musculus [8]): 20%; survival at 10 mg/kg (Mus musculus [9]): 10%; survival at 10 mg/kg (Mus musculus [10]): 20%; survival at 10 mg/kg (Mus musculus [11]): 30%
13 | CCn1c(/C=C(/C)C(=O)O)ccc1Cc1cccnc1 | 45 |  |  | survival at 10 mg/kg (Mus musculus [14]): 10%; survival at 20 mg/kg (Mus musculus [15]): 10%
